High-throughput results: PubChem, several laboratories
JMJD2C inh – human JMJD2C demethylase inhibition; Q9H3R0; GST-JMJD2C(1-420) H3K9me3 demethylation, DELFIA europium; inhibition, % at 2.35 µM; 0.069% of 330,000 active;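 active means more than half of a compound's replicate wells show inhibition beyond 50%, single wells judged on their own value; inconclusive means some, but no more than half, of replicates pass 50% inhibition; inactive means no replicate passes 50% inhibition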;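 further: signal counts dimethyl H3K9 product captured on neutravidin plate; 0% = median of DMSO wells and 100% = 0.3 times that DMSO median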
GSTO1 counter – GSTO1 inhibition, counter-screen for RBBP9 inhibitors; inhibition, % at 5.96 µM; 1.1% of 300,000 active; AID 1974; recombinant GSTO1, activity-based probe fluorescence polarization;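 active means inhibition above the campaign mean inhibition plus 3 SD, cut at about 35% in these data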;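 further: 0% = GSTO1-1 with DMSO and 100% = wells lacking GSTO1-1 enzyme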
Target sequence (P78417 whole entry, looked up): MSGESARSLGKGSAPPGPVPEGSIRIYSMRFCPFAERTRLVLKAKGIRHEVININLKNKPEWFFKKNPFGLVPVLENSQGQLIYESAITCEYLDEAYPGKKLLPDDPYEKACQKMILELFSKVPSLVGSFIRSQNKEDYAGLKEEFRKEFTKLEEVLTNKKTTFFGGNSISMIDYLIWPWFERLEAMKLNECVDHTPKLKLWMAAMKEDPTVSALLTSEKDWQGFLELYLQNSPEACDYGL
TDP2 absorb – TDP2 (human) inhibition, absorbance primary screen | inhibition, % at 12.8 µM | AID 720702 | recombinant TDP2, T5PNP hydrolysis, p-nitrophenol absorbance 415 nm | 0.34% of 370,000 active | O95551;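 active means inhibition above the mean of all tested compounds plus 3 SD, set per campaign, cut at about 25% in these data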;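 further: 0% = DMSO with enzyme and 100% = buffer with substrate but no TDP2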
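Material: recombinant human TDP2; quantity: TDP2 enzyme at 120 nM final; medium: Tris-HCl pH 7.5 with MgCl2; compound: single concentration, 12.8 µM nominal, with 1% DMSO; incubation: 2 h enzyme incubation at 37 °C; signal: epi absorbance; measure: percent inhibition; benchmarks: high control without enzyme, low control DMSO plus TDP2; repeats: singlicate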
UBC9 SUMO inh – blocks human SUMOylation mediated by UBC9 | HTRF SUMOylation assay, SAE1/SAE2 + UBC9, in vitro | inhibition, % at 35 µM | P63279 | 0.36% of 290,000 active; in the data active means inhibition above about 50%, passing the limit was not always enough; inconclusive means no clear call, values can overlap the other calls
Target sequence (P63279 whole entry, looked up): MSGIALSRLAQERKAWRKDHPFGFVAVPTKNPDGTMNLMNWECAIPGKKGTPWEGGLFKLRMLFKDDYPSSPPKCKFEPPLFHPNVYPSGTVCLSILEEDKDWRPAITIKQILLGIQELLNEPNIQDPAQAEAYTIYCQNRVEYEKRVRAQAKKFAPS
Apaf-1 inh – inhibitors of human Apaf-1 apoptosome; 0.71% of 330,000 active; O14727; inhibition, % at 20 µM; reconstituted apoptosome caspase-3 activity, DEVD-Rh110 fluorescence; active means inhibition of at least 40% at 20 µM;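 further: plate controls were DMSO wells for no effect and DEVD-CHO caspase inhibitor wells for full effect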
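Medium: Hepes buffer, pH 7.5 / System: biochemical Apaf-1 apoptosome reconstitution / Measured by: Rh110 fluorescence, excitation 480 nm, emission 540 nm / Times: compound with Apaf-1, dATP, procaspase-3 30 min, then 50 min reaction, room temperature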
PAD4 inh – PAD4 (human) enzyme inhibition. 0.41% of 330,000 active. inhibition, % at 6.36 µM. Q9UM07. recombinant PAD4, RCA probe fluorescence polarization. AID 485272;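 active means percent inhibition above a cutoff equal to the mean of all tested compounds plus 3 SD, cut at about 15% in these data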;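 further: 0% = PAD4 with RCA probe and DMSO and 100% = probe without PAD4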
The depositor's hits bear a star. An excerpt weighted towards active compounds, which were near 1.6% of everything screened.

For COc1ccc2c(c1)CO[C@H]([C@H](O)COC(C)=O)[C@H]2/C=C/c1ccccc1 the results were TDP2 absorb 4.6.
`NNC(=O)c1oc2nc(-c3cccs3)cc(-c3ccco3)c2c1N` gave JMJD2C inh 0.8, GSTO1 counter 24.4, TDP2 absorb -11.9, UBC9 SUMO inh 65.3, Apaf-1 inh 25.0 and PAD4 inh -10.7.
For c1ccc(-c2nc(-c3ccco3)cs2)nc1 the results were JMJD2C inh 55.8*, GSTO1 counter -3.6, TDP2 absorb -3.9, UBC9 SUMO inh 19.1, Apaf-1 inh 8.4 and PAD4 inh -5.1.
CC(=O)c1ccc(NC(=S)Nc2cccc3ccccc23)cc1 was read as JMJD2C inh -3.1, GSTO1 counter 20.0, TDP2 absorb 20.1, UBC9 SUMO inh 88.3, Apaf-1 inh 44.6* and PAD4 inh 3.5.
`Cc1cccc2cc(C(c3nnnn3CC3CCCO3)N3CCc4ccccc4C3)c(=O)[nH]c12` (stereo not drawn) gave GSTO1 counter 8.0, UBC9 SUMO inh 19.7, Apaf-1 inh 78.6* and PAD4 inh -14.8.
COc1ccc(OCC(=O)N/N=C/C(C)=C/c2ccco2)c(Br)c1 was read as JMJD2C inh 67.0*, GSTO1 counter -3.7, TDP2 absorb 15.8, UBC9 SUMO inh 18.3, Apaf-1 inh 23.0 and PAD4 inh -11.4.
`Cc1ccc2cc(C(c3nnnn3CC3CCCO3)N3CCc4ccccc4C3)c(=O)[nH]c2c1` (stereo not drawn) gave JMJD2C inh 10.0, GSTO1 counter 13.0, TDP2 absorb 6.6, UBC9 SUMO inh 40.2, Apaf-1 inh 87.3* and PAD4 inh -11.0.
CC1CCC2(CC1)CCN(CCCOC(=O)NCc1ccc(Cl)cc1)C2=O (stereo not drawn) was read as TDP2 absorb -2.3.
`Cc1ccc(CNC(=O)/C(C#N)=C\c2ccc(N(C)C)cc2)cc1` gave JMJD2C inh -3.4, GSTO1 counter 17.9, UBC9 SUMO inh 54.5*, Apaf-1 inh 14.5 and PAD4 inh 11.6.
COc1ccc(C(=O)OCCCN(C)C2CN(Cc3cn(Cc4ccccc4Cl)nn3)S(=O)(=O)C2)cc1OC (stereo not drawn) was read as TDP2 absorb 5.1.
Screening CCOP(=O)(c1ccc(N(C)C)cc1)C(O)c1ccc(Cl)cc1 (stereo not drawn) returned JMJD2C inh -5.8, GSTO1 counter -2.3, TDP2 absorb -1.8, UBC9 SUMO inh 27.4, Apaf-1 inh 10.7 and PAD4 inh -2.7.
`CSc1ccccc1C(=O)Nc1ccc(C)c(C)c1` gave JMJD2C inh 101.8*, GSTO1 counter 1.5, TDP2 absorb -9.4, UBC9 SUMO inh -10.1, Apaf-1 inh 4.3 and PAD4 inh -5.8.
Screening C=C(C)CNC(=S)Nc1cccc2cnccc12 returned JMJD2C inh 2.1, GSTO1 counter 4.2, TDP2 absorb 7.5, UBC9 SUMO inh 3.5, Apaf-1 inh -3.5 and PAD4 inh -4.0.
Screening COc1ccc2c(c1)CCc1sc(NC(=O)c3ccco3)nc1-2 returned JMJD2C inh 2.6, GSTO1 counter 2.0, UBC9 SUMO inh -12.5, Apaf-1 inh 8.3 and PAD4 inh -4.3.
Screening CC(=O)OC12CCCN(C1)/C(=C/c1cccnc1)C2 (stereo not drawn) returned TDP2 absorb 1.2.
For CC(C)N1CCc2c(sc(NC(=O)c3cc(-c4cccs4)nc4ccccc34)c2C(N)=O)C1 the results were JMJD2C inh -12.2, GSTO1 counter 1.4, UBC9 SUMO inh -4.3, Apaf-1 inh 61.1* and PAD4 inh -6.2.
`Cc1c(C(=O)NCCC2=CCCCC2)oc2ccc(S(=O)(=O)N3CCOCC3)cc12` gave JMJD2C inh 2.8, GSTO1 counter -12.1, TDP2 absorb -7.0, UBC9 SUMO inh -3.1, Apaf-1 inh 22.7 and PAD4 inh -2.5.
Cc1ccc(-c2cc(-c3nnc4sc(COc5ccccc5)nn34)[nH]n2)cc1 was read as TDP2 absorb 3.3.
For C=CCn1c(N)c(-c2nc3ccccc3n2C)sc1=S the results were JMJD2C inh 50.3*, GSTO1 counter -1.1, TDP2 absorb 9.2, UBC9 SUMO inh 10.0, Apaf-1 inh -6.5 and PAD4 inh -1.0.
Screening COc1cccc(OC)c1-c1nn2c(-c3cc(-c4ccccc4)n[nH]3)nnc2s1 returned JMJD2C inh -0.5, GSTO1 counter -27.9, TDP2 absorb -1.6, UBC9 SUMO inh 3.4, Apaf-1 inh 53.1* and PAD4 inh -3.2.
`COc1ccc(-n2c(COc3ccc(C)cc3)nnc2SCC(=O)Nc2ccc(S(=O)(=O)Nc3cc(C)nc(C)n3)cc2)cc1` gave TDP2 absorb -1.2.
CC(=O)N1c2c(cc(Br)cc2S(=O)(=O)NCc2cccnc2)CC1C (stereo not drawn) was read as JMJD2C inh -14.9, GSTO1 counter -6.0, TDP2 absorb -1.8, UBC9 SUMO inh -2.8, Apaf-1 inh 8.7 and PAD4 inh -1.1.
Screening CCN1CCN(Cc2ccc(NC(=O)c3cc(NC(=O)c4cc5cccc(OC)c5o4)cc(OC)c3)cc2C(F)(F)F)CC1 returned JMJD2C inh -5.9, GSTO1 counter -3.4, TDP2 absorb 0.0, UBC9 SUMO inh 5.9, Apaf-1 inh 63.1* and PAD4 inh -3.2.
O=C1CCC[C@H]2Cc3nc4cccc(Cl)c4cc3C[C@]23CCCN13 was read as TDP2 absorb 2.4.
For Cc1cc(OC(C)C(=O)NCC(O)c2ccccc2)c2c(C)c(C)c(=O)oc2c1 (stereo not drawn) the results were JMJD2C inh 5.0, GSTO1 counter 11.5, TDP2 absorb 3.8, UBC9 SUMO inh 18.3, Apaf-1 inh 10.1 and PAD4 inh -7.0.
COC(=O)c1cc(O)cc(OC)c1Oc1cc(C)cc(O)c1C(=O)O was read as JMJD2C inh -3.5, GSTO1 counter 36.2*, TDP2 absorb -15.1, Apaf-1 inh -0.5 and PAD4 inh -4.4.
CCOC(=O)C1CCCN(C(=O)c2cc(S(=O)(=O)N3CCCCCC3)ccc2OC)C1 (stereo not drawn) was read as JMJD2C inh 4.6, TDP2 absorb 9.7, Apaf-1 inh 49.1* and PAD4 inh -8.2.
`COc1ccc(NC(=O)[C@@H]2[C@@H]3C(=O)N(C4CCCCC4)C(=O)[C@@H]3C3c4ccccc4C=CN32)cc1` (stereo partly drawn) gave JMJD2C inh 10.9, GSTO1 counter -2.3, TDP2 absorb 1.2, UBC9 SUMO inh 29.7, Apaf-1 inh 51.0* and PAD4 inh -21.3.
`O=c1c2ccc(F)cc2nc2sc(Nc3ccc4c(c3)CCC4)nn12` gave TDP2 absorb 8.0.
